Usually Ki stands for the dissociation constant of the complex between target and ligand, obtained from inhibition or displacement.

In assay [1] the target is T1, Vesicular glutamate transporter 3 (Rattus norvegicus) (UniProt Q7TSF2).
T1 sequence (whole entry): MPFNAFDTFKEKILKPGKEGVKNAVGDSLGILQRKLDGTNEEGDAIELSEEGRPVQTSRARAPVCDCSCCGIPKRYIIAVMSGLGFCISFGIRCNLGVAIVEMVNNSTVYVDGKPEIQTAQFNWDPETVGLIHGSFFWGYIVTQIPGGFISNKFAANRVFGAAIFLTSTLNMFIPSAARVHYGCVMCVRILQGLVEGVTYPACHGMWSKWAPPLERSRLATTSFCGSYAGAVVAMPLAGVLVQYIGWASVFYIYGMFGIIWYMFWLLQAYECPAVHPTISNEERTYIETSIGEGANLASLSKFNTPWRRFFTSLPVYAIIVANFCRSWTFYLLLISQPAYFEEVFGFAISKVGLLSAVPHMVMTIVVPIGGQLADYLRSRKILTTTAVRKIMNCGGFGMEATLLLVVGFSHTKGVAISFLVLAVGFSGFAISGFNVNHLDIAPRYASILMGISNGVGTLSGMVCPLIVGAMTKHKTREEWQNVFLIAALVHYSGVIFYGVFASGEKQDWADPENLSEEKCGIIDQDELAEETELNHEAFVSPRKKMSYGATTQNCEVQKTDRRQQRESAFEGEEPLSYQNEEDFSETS
Briefly: Inhibition of Vesicular glutamate transporter (VGLUT) by the ability to block the uptake of 250 uM of [3,4-3H]-L-glutamate into synaptic vesicles isolated from rat forebrain at a 20 fold excess (5 mM) of inhibitor. It is filed as functional. Summed up: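 Inhibitor at 5 mM added with substrate. Quenched in ice-cold 150 mM KCl, filtered, counted by LSC. ATP-free uptake subtracted. Expressed as % of control uptake, mean ± SEM (n).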

Assay [2] has as its target T1, Vesicular glutamate transporter 3 (Rattus norvegicus). Briefly: Inhibition of Vesicular glutamate transporter (VGLUT) by the ability to block the uptake of 250 uM of [3,4-3H]-L-glutamate into synaptic vesicles isolated from rat forebrain at equimolar conc. (250 uM ). It is filed as functional. Summed up: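 Same vesicle uptake set-up (0.25 mM [3H]-L-glutamate, 2.0 mM ATP, 30 °C, 1.5 min, filtration/LSC, ATP-free background subtracted), with inhibitor at 250 µM added with substrate. Expressed as % of control uptake, mean ± SEM (n).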

Assay [3] concerns the target T2, Vesicular glutamate transporter 3 (Rattus norvegicus, UniProt Q7TSF2).
T2 sequence (Q7TSF2 whole entry): T1 sequence (whole entry)
The assay can be described thus: Evaluated for competitive inhibition against Vesicular glutamate transporter (VGLUT), and Ki value was reported.

For assay [4], the target named is T2, Vesicular glutamate transporter 3. The assay can be described thus: Estimated inhibitory conc. against Vesicular glutamate transporter (VGLUT), using Cheng-Prushoff equation. Summed up:
(§1)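 Rat forebrain synaptic vesicles (male Sprague-Dawley, stored -80 °C). Vesicles (100-150 µg protein) preincubated 5 min at 30 °C. Ran 1.5 min, then filtration and LSC. Uptake without ATP subtracted. IC50 from dose-response; Ki by Cheng-Prusoff.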

Assay [5] has the same target. Briefly: Compound was evaluated for competitive inhibition against Vesicular glutamate transporter (VGLUT), and Ki value was reported,.using Cheng-Prushoff equation. Summed up: as §1
For assay [6] the target is unchanged. Briefly: Compound was evaluated for the inhibition of Vesicular glutamate transporter (VGLUT).
For assay [7] the target is unchanged. The assay can be described thus: Inhibitory conc. against Vesicular glutamate transporter (VGLUT), derived from Lineweaver-Burke analysis. Summed up:
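Uptake into rat forebrain synaptic vesicles (ATP 2.0 mM, 30 °C, 1.5 min, [3H]-L-glutamate, filtration and LSC) run across both inhibitor and substrate concentrations. Ki from Lineweaver-Burk double reciprocal plots (1/V vs 1/[S]) and a replot of Km(app) against inhibitor concentration.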

Take `O=C(O)c1cc(C(=O)O)c2c(Br)cccc2n1`: the Glutamate uptake remaining (% of control) in assay [1] turned out to be 11%; in assay [2], 100%.
Take `COc1cc2nc(C(=O)O)cc(C(=O)O)c2cc1OC`: the Glutamate uptake remaining (% of control) in assay [1] was found to be 58%; in assay [2], 100%.
In turn, `O=C(O)c1cc(C(=O)O)c2cc(OC3CCCCC3)ccc2n1` yielded a Glutamate uptake remaining (% of control) in assay [2] of 67%.
`O=C(O)c1cc(O)c2cccc(O)c2n1` [XANTHURENATE]: in assay [3], the inhibition constant (Ki) came out at 190 µM.
The molecule `O=C(O)c1cc(C(=O)O)c2c(/C=C/c3ccccc3)cccc2n1` gave a Glutamate uptake remaining (% of control) in assay [2] of 27%.
As for `COc1cc(OC)c2nc(C(=O)O)cc(C(=O)O)c2c1`, the Glutamate uptake remaining (% of control) in assay [1] worked out at 40%; in assay [2], 100%.
In the same order, the values of `O=C(O)c1cc(C(=O)O)c2cc(Cl)ccc2n1` are 1% and 73%.
In assay [2], `O=C(O)c1cc(C(=O)O)c2c(-c3ccccc3)cccc2n1` had a Glutamate uptake remaining (% of control) of 100%.
The same measure, in the same setting: next, `O=C(O)c1cc(C(=O)O)c2c(-c3cccc4ccccc34)cccc2n1`: 64%.
The same measure, in the same setting: the value for `O=C(O)c1cc(C(=O)O)c2cc(/C=C/c3cccc4ccccc34)ccc2n1` was 21%.
On to `O=C(O)c1cc(C(=O)O)c2cccc(Br)c2n1`, for which the Glutamate uptake remaining (% of control) stood at 7% in assay [1] and 100% in assay [2].
In the same order, the values of `COc1ccc(OC)c2c(C(=O)O)cc(C(=O)O)nc12` are 62% and 100%.
For the molecule `O=C(O)c1cc(C(=O)O)c2cc(CCc3ccccc3)ccc2n1`, the Ki in assay [4] was 143 µM. Further, the Glutamate uptake remaining (% of control) in assay [2] is 47%.
Take `CCCCCCOc1ccc2nc(C(=O)O)cc(C(=O)O)c2c1`: the Glutamate uptake remaining (% of control) in assay [2] amounted to 79%.
The same measure, in the same setting: next, `O=C(O)c1cc(C(=O)O)c2cccc(-c3ccccc3)c2n1`: 88%.
`COc1cc(OC)c2c(C(=O)O)cc(C(=O)O)nc2c1`: the results for the Glutamate uptake remaining (% of control) in assay [1] and in assay [2] were 15% and 100%, respectively.
As to `O=C(O)c1cc(C(=O)O)c2cc(-c3cccc4ccccc34)ccc2n1`, the Glutamate uptake remaining (% of control) in assay [2] came to 53%.
Same read-out and setting: next, `O=C(O)c1cc(C(=O)O)c2c(I)cccc2n1`: 100%.
Take `O=C(O)c1cc(C(=O)O)c2c(F)cccc2n1`: the Glutamate uptake remaining (% of control) in assay [1] was determined as 54%; in assay [2], 100%.
`O=C(O)c1cc(C(=O)O)c2cc(Br)cc(Br)c2n1`: the Glutamate uptake remaining (% of control) in assay [1] turned out to be 2%.
For `O=C(O)c1cc(C(=O)O)c2cc(/C=C/c3ccc(-c4ccccc4)cc3)ccc2n1`, in assay [4], the inhibition constant Ki was 64 µM. Besides, in assay [2], the Glutamate uptake remaining (% of control) turned out to be 37%.
Turning to `COc1ccc2nc(C(=O)O)cc(C(=O)O)c2c1`, the Glutamate uptake remaining (% of control) came to 51% in assay [1] and 100% in assay [2].
For `O=C(O)c1cc(C(=O)O)c2cccc(F)c2n1` the same measures were 39% and 100%.
For `O=C(O)c1cc(C(=O)O)c2cc(I)ccc2n1` the same measures were 10% and 87%.
As to `COc1ccc2c(C(=O)O)cc(C(=O)O)nc2c1`, the Glutamate uptake remaining (% of control) worked out at 48% in assay [1] and 100% in assay [2].
As to `O=C(O)c1cc(C(=O)O)c2cccc(O)c2n1`, the values for the Glutamate uptake remaining (% of control) in assay [1] and in assay [2] were 2% and 73%, respectively. Also, the Ki in assay [4] is 286 µM.
In the same order, the values of `O=C(O)c1cc(C(=O)O)c2cc(OCc3ccccc3)ccc2n1` are 3%, 85% and 368 µM.
`O=C(O)c1cc(C(=O)O)c2cc(-c3ccccc3)ccc2n1` displayed a Glutamate uptake remaining (% of control) in assay [2] of 77%.
In the case of `O=C(O)c1cc(O)c2ccc(Cl)cc2n1` [7-CHLOROKYNURENIC ACID], in assay [3], the inhibition constant (Ki) is 590 µM.
As to `CCOc1ccc2nc(C(=O)O)cc(C(=O)O)c2c1`, the Glutamate uptake remaining (% of control) in assay [2] was determined as 97%.
Same read-out and setting: next, `O=C(O)c1cc(C(=O)O)c2ccc(-c3ccccc3)cc2n1`: 91%.
Turning to `O=C(O)c1cc(C(=O)O)c2ccccc2n1`, the Glutamate uptake remaining (% of control) in assay [1] came out at 38%; in assay [2], 100%.
Molecule `O=C(O)c1cc(C(=O)O)c2ccc(Cl)c(Cl)c2n1` came in with a Glutamate uptake remaining (% of control) in assay [1] of 2%.
Consider `O=C(O)c1cc(C(=O)O)c2cc(/N=N/c3ccccc3)ccc2n1`, for which the values for the Glutamate uptake remaining (% of control) in assay [1] and in assay [2] were 0% and 31%, respectively. Moreover, in assay [5], the affinity, expressed as Ki, was 288 µM.
Consider `O=C(O)c1cc(C(=O)O)c2cc(Oc3ccccc3)ccc2n1`, for which the Glutamate uptake remaining (% of control) in assay [2] was 74%.
Still for that read-out and setting: next, `O=C(O)c1cc(C(=O)O)c2cccc(C(=O)O)c2n1`: 100%.
On to `O=C(O)c1cc(=O)c2ccccc2[nH]1` [TRANSTORINE], for which the Ki in assay [6] is 1300 µM.
Take `COc1cccc2c(C(=O)O)cc(C(=O)O)nc12`: the Glutamate uptake remaining (% of control) in assay [1] is 20%; in assay [2] it was 90%.
Regarding `O=C(O)c1cc(C(=O)O)c2ccc(CCc3ccccc3)cc2n1`, the Glutamate uptake remaining (% of control) in assay [2] was 29%.
Same read-out and setting: next, `O=C(O)c1cc(C(=O)O)c2cc(O)ccc2n1`: 100%.
Regarding `C=C(C[C@H](N)C(=O)O)C(=O)O`, in assay [3], the affinity, expressed as Ki, was 3000 µM.
In turn, `O=C(O)c1cc(C(=O)O)c2cc(OCCCCCCO)ccc2n1` had a Glutamate uptake remaining (% of control) in assay [2] of 74%.
Same read-out and setting: the value for `O=C(O)c1cc(C(=O)O)c2cccc(-c3cccc4ccccc34)c2n1` was 70%.
On to `O=C(O)c1cc(C(=O)O)c2cc(Br)ccc2n1`, for which the Glutamate uptake remaining (% of control) in assay [1] came to 2%; in assay [2], 74%.
`O=C(O)c1cc(C(=O)O)c2ccc(O)cc2n1` gave a Glutamate uptake remaining (% of control) in assay [2] of 100%.
`O=C(O)c1cc(C(=O)O)c2cc(/C=C/c3ccccc3)ccc2n1`: the inhibition constant Ki is 167 µM in assay [4] and 129 µM in assay [7]. The molecule also had a Glutamate uptake remaining (% of control) in assay [2] of 51%.
In the case of `O=C(O)c1cc(C(=O)O)c2ccc(OCc3ccccc3)cc2n1`, the Glutamate uptake remaining (% of control) was determined as 1% in assay [1] and 50% in assay [2].
As to `O=C(O)c1cc(C(=O)O)c2cc(OCCc3ccccc3)ccc2n1`, the inhibition constant (Ki) in assay [4] is 189 µM.
In assay [3], `COc1cc(-c2ccc(/N=N/c3ccc4c(S(=O)(=O)O)cc(S(=O)(=O)O)c(N)c4c3O)c(OC)c2)ccc1/N=N/c1ccc2c(S(=O)(=O)O)cc(S(=O)(=O)O)c(N)c2c1O` [CHICAGO SKY BLUE] yielded an inhibition constant (Ki) of 0.19 µM.
Consider `O=C(O)c1cc(C(=O)O)c2cc(-c3ccc(-c4ccccc4)cc3)ccc2n1`, for which the Ki in assay [4] was 41 µM; in assay [7] it was 95 µM. Moreover, in assay [2], the Glutamate uptake remaining (% of control) came out at 20%.
As for `Cc1cc(-c2ccc(/N=N/c3ccc4c(S(=O)(=O)O)cc(S(=O)(=O)O)c(N)c4c3O)c(C)c2)ccc1/N=N/c1ccc2c(S(=O)(=O)O)cc(S(=O)(=O)O)c(N)c2c1O` [EVANS BLUE], the Ki in assay [3] came to 0.04 µM.
Regarding `O=C(O)c1cc(C(=O)O)c2cc3c(cc2n1)OCCO3`, the Glutamate uptake remaining (% of control) amounted to 12% in assay [1] and 100% in assay [2].
Consider `O=C(O)c1cc(C(=O)O)c2cc3c(cc2n1)OCO3`, for which the Glutamate uptake remaining (% of control) came out at 24% in assay [1] and 100% in assay [2].
On to `N[C@]1(C(=O)O)CC[C@H](C(=O)O)C1` (relative stereo), for which the Ki in assay [3] amounted to 700 µM.
As to `O=C(O)c1cc(C(=O)O)c2cc(OCCO)ccc2n1`, the Glutamate uptake remaining (% of control) in assay [2] was 100%.

The values above are taken from ChEMBL document CHEMBL1135989, “Synthesis and in vitro pharmacology of substituted quinoline-2,4-dicarboxylic acids as inhibitors of vesicular glutamate transport” (J Med Chem, 2002).
